{
  "source": "ChEMBL document CHEMBL1146047",
  "about": "“Novel pyrazolopyrimidopyridazinones with potent and selective phosphodiesterase 5 (PDE5) inhibitory activity as potential agents for treatment of erectile dysfunction” (J Med Chem, 2006)",
  "key": {"[1]": {"target": "T1, cGMP-specific 3',5'-cyclic phosphodiesterase (Homo sapiens, UniProt O76074)", "assay": "Inhibition of PDE5 at 2 uM", "method_in_brief": "(§1)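 PDE5 enzyme preparation was stored frozen at -80 °C with 1 g/L bovine serum albumin until use. […] Activity is reported as percent inhibition at the single test concentration indicated.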"}, "[2]": {"test_system": "Phosphodiesterase 6 (Bos taurus)", "assay": "Inhibition of PDE6 at 2 uM"}, "[3]": {"target": "Phosphodiesterase 6 (Bos taurus)", "assay": "Inhibition of PDE6"}, "[4]": {"target": "T1, cGMP-specific 3',5'-cyclic phosphodiesterase", "assay": "Inhibition of PDE5"}, "Homo sapiens": {"species": "Homo sapiens", "assay": "Selectivity for PDE5 over PDE6"}, "[5]": {"target": "T1, cGMP-specific 3',5'-cyclic phosphodiesterase", "assay": "Inhibition of PDE5 at 0.2 uM", "method_in_brief": "as §1"}, "[6]": {"test_system": "Phosphodiesterase 6 (Bos taurus)", "assay": "Inhibition of PDE6 at 0.2 uM"}},
  "data": [
    {"compound": "Cc1nn(CCC2CCNCC2)c(=O)c2nc(C)n3nc(-c4ccccc4)cc3c12", "values": [
      {"measurement": "inhibition", "setting": "[1]", "result": 67.7, "unit": "%"},
      {"measurement": "inhibition", "setting": "[2]", "result": 26.6, "unit": "%"}
    ]},
    {"compound": "Cc1nn(Cc2ccccc2)c(=O)c2ncn3nc(-c4ccccc4)cc3c12", "values": [
      {"measurement": "IC50", "setting": "[3]", "result": 860, "unit": "nM"},
      {"measurement": "IC50", "setting": "[4]", "result": 180, "unit": "nM"}
    ]},
    {"compound": "CCCc1nc2c(=O)n(Cc3ccccc3)nc(C)c2c2cc(-c3ccccc3)nn12", "values": [
      {"measurement": "IC50", "setting": "[3]", "result": 610, "unit": "nM"},
      {"measurement": "Selectivity ratio", "setting": "Homo sapiens", "result": 15},
      {"measurement": "IC50", "setting": "[4]", "result": 40, "unit": "nM"}
    ]},
    {"compound": "Cc1nc2c(=O)n(Cc3ccccc3)nc(C3CCCC3)c2c2cc(-c3ccccc3)nn12", "values": [
      {"measurement": "inhibition", "setting": "[1]", "result": 14.3, "unit": "%"},
      {"measurement": "inhibition", "setting": "[2]", "result": 12.3, "unit": "%"}
    ]},
    {"compound": "Cc1nn(Cc2ccc3c(c2)OCO3)c(=O)c2nc(C)n3nc(-c4ccccc4)cc3c12", "values": [
      {"measurement": "IC50", "setting": "[4]", "result": 390, "unit": "nM"},
      {"measurement": "inhibition", "setting": "[2]", "result": 7, "unit": "%"}
    ]},
    {"compound": "Cc1nn(C(C)C)c(=O)c2nc(C)n3nc(-c4ccccc4)cc3c12", "values": [
      {"measurement": "inhibition", "setting": "[1]", "result": 44.7, "unit": "%"},
      {"measurement": "inhibition", "setting": "[2]", "result": 1.2, "unit": "%"}
    ]},
    {"compound": "Cc1nn(Cc2ccccc2)c(=O)c2nc(C)n3nc(-c4cccnc4)cc3c12", "values": [
      {"measurement": "IC50", "setting": "[3]", "result": 280, "unit": "nM"},
      {"measurement": "IC50", "setting": "[4]", "result": 470, "unit": "nM"}
    ]},
    {"compound": "CCCn1nc(C)c2c(nc(C)n3nc(-c4ccccc4)cc23)c1=O", "values": [
      {"measurement": "inhibition", "setting": "[1]", "result": 44.9, "unit": "%"},
      {"measurement": "inhibition", "setting": "[2]", "result": 6.9, "unit": "%"}
    ]},
    {"compound": "Cc1nc2c(=O)n(Cc3ccccc3)nc(CN3CCN(C)CC3)c2c2cc(-c3ccccc3)nn12", "values": [
      {"measurement": "inhibition", "setting": "[5]", "result": 23, "unit": "%"},
      {"measurement": "inhibition", "setting": "[6]", "result": 30, "unit": "%"}
    ]},
    {"compound": "CCc1nn(Cc2ccccc2)c(=O)c2nc(C)n3nc(-c4ccccc4)cc3c12", "values": [
      {"measurement": "IC50", "setting": "[4]", "result": 220, "unit": "nM"},
      {"measurement": "inhibition", "setting": "[2]", "result": 21.8, "unit": "%"}
    ]},
    {"compound": "COC(=O)CCCCc1nc2c(=O)n(Cc3ccccc3)nc(C)c2c2cc(-c3ccccc3)nn12", "values": [
      {"measurement": "IC50", "setting": "[4]", "result": 95, "unit": "nM"},
      {"measurement": "inhibition", "setting": "[2]", "result": 1.1, "unit": "%"}
    ]},
    {"compound": "Cc1nn(Cc2ccncc2)c(=O)c2nc(C)n3nc(-c4ccccc4)cc3c12", "values": [
      {"measurement": "IC50", "setting": "[4]", "result": 240, "unit": "nM"},
      {"measurement": "inhibition", "setting": "[2]", "result": 39.4, "unit": "%"}
    ]},
    {"compound": "Cc1nc2c(=O)n(Cc3ccccc3)nc(C(C)C)c2c2cc(-c3ccccc3)nn12", "values": [
      {"measurement": "IC50", "setting": "[4]", "result": 100, "unit": "nM"},
      {"measurement": "inhibition", "setting": "[2]", "result": 59.8, "unit": "%"}
    ]},
    {"compound": "CCCCn1nc(C)c2c(nc(C)n3nc(-c4ccccc4)cc23)c1=O", "values": [
      {"measurement": "inhibition", "setting": "[1]", "result": 54.6, "unit": "%"},
      {"measurement": "inhibition", "setting": "[2]", "result": 32.5, "unit": "%"}
    ]},
    {"compound": "Cc1nn(Cc2ccccc2)c(=O)c2nc(C)n3nc(-c4ccoc4)cc3c12", "values": [
      {"measurement": "IC50", "setting": "[3]", "result": 330, "unit": "nM"},
      {"measurement": "IC50", "setting": "[4]", "result": 50, "unit": "nM"}
    ]},
    {"compound": "Cc1nnc(NCc2ccc3c(c2)OCO3)c2nc(C)n3nc(-c4ccccc4)cc3c12", "values": [
      {"measurement": "inhibition", "setting": "[1]", "result": 56.8, "unit": "%"}
    ]},
    {"compound": "Cc1nn(Cc2ccccc2)c(=O)c2nc(C)n3nc(-c4ccsc4)cc3c12", "values": [
      {"measurement": "IC50", "setting": "[3]", "result": 2200, "unit": "nM"},
      {"measurement": "Selectivity ratio", "setting": "Homo sapiens", "result": 16},
      {"measurement": "IC50", "setting": "[4]", "result": 140, "unit": "nM"}
    ]},
    {"compound": "CCn1nc(C)c2c(nc(C)n3nc(-c4ccccc4)cc23)c1=O", "values": [
      {"measurement": "inhibition", "setting": "[1]", "result": 49.3, "unit": "%"},
      {"measurement": "inhibition", "setting": "[6]", "result": 53.4, "unit": "%"}
    ]},
    {"compound": "CCOCc1nn(Cc2ccccc2)c(=O)c2nc(C)n3nc(-c4ccccc4)cc3c12", "values": [
      {"measurement": "IC50", "setting": "[3]", "result": 330, "unit": "nM"},
      {"measurement": "IC50", "setting": "[4]", "result": 71, "unit": "nM"}
    ]},
    {"compound": "Cc1nn(Cc2ccccc2)c(=O)c2nc(C)n3nc(-c4ccc(F)cc4)cc3c12", "values": [
      {"measurement": "inhibition", "setting": "[1]", "result": 38.8, "unit": "%"},
      {"measurement": "inhibition", "setting": "[2]", "result": 4.5, "unit": "%"}
    ]},
    {"compound": "Cc1nn(Cc2ccccc2)c(=O)c2nc(C)n3nc(-c4ccc(Cl)cc4)cc3c12", "values": [
      {"measurement": "IC50", "setting": "[3]", "result": 4700, "unit": "nM"},
      {"measurement": "IC50", "setting": "[4]", "result": 370, "unit": "nM"}
    ]},
    {"compound": "Cc1nn(CC(=O)O)c(=O)c2nc(C)n3nc(-c4ccccc4)cc3c12", "values": [
      {"measurement": "inhibition", "setting": "[5]", "result": 7.6, "unit": "%"},
      {"measurement": "inhibition", "setting": "[6]", "result": 11.2, "unit": "%"}
    ]},
    {"compound": "Cc1nn(Cc2ccccc2)c(=O)c2nc(C)n3nc(-c4ccccc4)cc3c12", "values": [
      {"measurement": "inhibition", "setting": "[2]", "result": 25, "unit": "%"}
    ]},
    {"compound": "Cc1nn(Cc2ccccc2)c(=O)c2nc(C)n3nc(-c4ccc(S(C)(=O)=O)cc4)cc3c12", "values": [
      {"measurement": "inhibition", "setting": "[1]", "result": 3.8, "unit": "%"},
      {"measurement": "inhibition", "setting": "[2]", "result": 2.8, "unit": "%"}
    ]},
    {"compound": "Cc1nnc(NCc2ccccc2)c2nc(C)n3nc(-c4ccccc4)cc3c12", "values": [
      {"measurement": "inhibition", "setting": "[1]", "result": 52.4, "unit": "%"}
    ]},
    {"compound": "COc1cccc(Cn2nc(C)c3c(nc(C)n4nc(-c5ccccc5)cc34)c2=O)c1", "values": [
      {"measurement": "Selectivity ratio", "setting": "Homo sapiens", "result": "> 20"},
      {"measurement": "IC50", "setting": "[4]", "result": 100, "unit": "nM"},
      {"measurement": "inhibition", "setting": "[2]", "result": 3.8, "unit": "%"}
    ]},
    {"compound": "C#CCn1nc(C)c2c(nc(C)n3nc(-c4ccccc4)cc23)c1=O", "values": [
      {"measurement": "inhibition", "setting": "[5]", "result": 19.7, "unit": "%"},
      {"measurement": "inhibition", "setting": "[6]", "result": 0.3, "unit": "%"}
    ]},
    {"compound": "CC(=O)CCc1nc2c(=O)n(Cc3ccccc3)nc(C)c2c2cc(-c3ccccc3)nn12", "values": [
      {"measurement": "Selectivity ratio", "setting": "Homo sapiens", "result": "> 240"},
      {"measurement": "IC50", "setting": "[4]", "result": 8.3, "unit": "nM"},
      {"measurement": "inhibition", "setting": "[2]", "result": 22.8, "unit": "%"}
    ]},
    {"compound": "COC(=O)CCc1nc2c(=O)n(Cc3ccccc3)nc(C)c2c2cc(-c3ccccc3)nn12", "values": [
      {"measurement": "IC50", "setting": "[4]", "result": 79, "unit": "nM"},
      {"measurement": "inhibition", "setting": "[2]", "result": 16.9, "unit": "%"}
    ]}
  ]
}
